Consider 15 compounds from ChEMBL document CHEMBL1126948, “Exploration of neutral endopeptidase active site by a series of new thiol-containing inhibitors” (J Med Chem, 1993).

The structures appear in SMILES notation. pIC50: −log10 of the molar value.

Assay [1] addresses T1, Angiotensin-converting enzyme (Homo sapiens, UniProt P12821). Description: Inhibitory concentration was evaluated by inhibiting 50% of Angiotensin I Converting Enzyme activity using 50 uM N-Cbz-Phe-His-Leu as substrate. In short, it runs like this: (§1)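 Recombinant human ACE preincubated 15 min at 37 °C with various inhibitor concentrations in 50 mM Tris-HCl pH 7.4. N-Cbz-Phe-His-Leu then added to a final 0.05 mM. Reaction ran 15 min and was stopped with 2 M NaOH. His-Leu measured fluorimetrically (ex 365, em 495 nm) against a His-Leu calibration curve. IC50 by log probit of five concentrations, mean ± SEM of three independent experiments.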

In another assay the target is T2, Neprilysin (Oryctolagus cuniculus, UniProt P08049).
T2 sequence (P08049 whole entry): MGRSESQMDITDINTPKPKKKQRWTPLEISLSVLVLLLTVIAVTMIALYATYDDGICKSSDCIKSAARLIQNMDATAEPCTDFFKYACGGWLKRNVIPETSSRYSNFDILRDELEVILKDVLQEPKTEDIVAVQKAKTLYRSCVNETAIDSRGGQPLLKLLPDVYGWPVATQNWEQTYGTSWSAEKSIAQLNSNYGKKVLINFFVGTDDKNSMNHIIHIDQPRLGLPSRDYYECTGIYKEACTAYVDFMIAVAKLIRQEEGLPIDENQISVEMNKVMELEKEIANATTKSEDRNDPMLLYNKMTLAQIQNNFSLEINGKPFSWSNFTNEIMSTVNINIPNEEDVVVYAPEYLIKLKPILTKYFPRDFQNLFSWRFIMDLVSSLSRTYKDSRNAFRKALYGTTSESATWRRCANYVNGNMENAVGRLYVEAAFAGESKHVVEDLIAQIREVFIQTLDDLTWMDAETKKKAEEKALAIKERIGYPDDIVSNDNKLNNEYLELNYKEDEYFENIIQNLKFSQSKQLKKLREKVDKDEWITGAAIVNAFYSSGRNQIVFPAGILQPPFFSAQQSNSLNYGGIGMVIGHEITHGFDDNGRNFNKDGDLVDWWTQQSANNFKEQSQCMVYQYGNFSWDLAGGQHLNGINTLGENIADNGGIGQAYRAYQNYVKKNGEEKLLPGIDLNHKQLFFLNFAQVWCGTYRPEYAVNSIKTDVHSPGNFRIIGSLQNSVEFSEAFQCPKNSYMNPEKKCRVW
Description: Inhibitory concentration was evaluated by Inhibiting 50% of Neutral endopeptidase enzyme (NEP) activity using 20 nM [3H]D-Ala2-Leu-enkephalin as substrate. The gist of the method:
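NEP purified to homogeneity from rabbit kidney, final 1 pmol/100 μL. Preincubated 15 min at 25 °C with or without increasing inhibitor concentrations in 50 mM Tris-HCl pH 7.4. [3H]-D-Ala2-Leu-enkephalin added to a final 20 nM. Stopped after 30 min with 0.5 M HCl. Tritiated metabolites separated on polystyrene beads. IC50 by log probit of five concentrations, mean ± SEM of three independent experiments.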

Assay [2] has as its target T1, Angiotensin-converting enzyme. Description: Inhibitory concentration was evaluated by inhibiting 50% of Angiotensin I Converting Enzyme activity using 50 micro M N-Cbz-Phe-His-Leu as substrate. The gist of the method: as §1
Assay [3] shares this target. The assay is described as follows: Inhibitory concentration was evaluated by Inhibiting 50% of Angiotensin I converting enzyme activity using 50 uM N-Cbz-Phe-His-Leu as substrate.

T1 sequence (P12821 whole entry): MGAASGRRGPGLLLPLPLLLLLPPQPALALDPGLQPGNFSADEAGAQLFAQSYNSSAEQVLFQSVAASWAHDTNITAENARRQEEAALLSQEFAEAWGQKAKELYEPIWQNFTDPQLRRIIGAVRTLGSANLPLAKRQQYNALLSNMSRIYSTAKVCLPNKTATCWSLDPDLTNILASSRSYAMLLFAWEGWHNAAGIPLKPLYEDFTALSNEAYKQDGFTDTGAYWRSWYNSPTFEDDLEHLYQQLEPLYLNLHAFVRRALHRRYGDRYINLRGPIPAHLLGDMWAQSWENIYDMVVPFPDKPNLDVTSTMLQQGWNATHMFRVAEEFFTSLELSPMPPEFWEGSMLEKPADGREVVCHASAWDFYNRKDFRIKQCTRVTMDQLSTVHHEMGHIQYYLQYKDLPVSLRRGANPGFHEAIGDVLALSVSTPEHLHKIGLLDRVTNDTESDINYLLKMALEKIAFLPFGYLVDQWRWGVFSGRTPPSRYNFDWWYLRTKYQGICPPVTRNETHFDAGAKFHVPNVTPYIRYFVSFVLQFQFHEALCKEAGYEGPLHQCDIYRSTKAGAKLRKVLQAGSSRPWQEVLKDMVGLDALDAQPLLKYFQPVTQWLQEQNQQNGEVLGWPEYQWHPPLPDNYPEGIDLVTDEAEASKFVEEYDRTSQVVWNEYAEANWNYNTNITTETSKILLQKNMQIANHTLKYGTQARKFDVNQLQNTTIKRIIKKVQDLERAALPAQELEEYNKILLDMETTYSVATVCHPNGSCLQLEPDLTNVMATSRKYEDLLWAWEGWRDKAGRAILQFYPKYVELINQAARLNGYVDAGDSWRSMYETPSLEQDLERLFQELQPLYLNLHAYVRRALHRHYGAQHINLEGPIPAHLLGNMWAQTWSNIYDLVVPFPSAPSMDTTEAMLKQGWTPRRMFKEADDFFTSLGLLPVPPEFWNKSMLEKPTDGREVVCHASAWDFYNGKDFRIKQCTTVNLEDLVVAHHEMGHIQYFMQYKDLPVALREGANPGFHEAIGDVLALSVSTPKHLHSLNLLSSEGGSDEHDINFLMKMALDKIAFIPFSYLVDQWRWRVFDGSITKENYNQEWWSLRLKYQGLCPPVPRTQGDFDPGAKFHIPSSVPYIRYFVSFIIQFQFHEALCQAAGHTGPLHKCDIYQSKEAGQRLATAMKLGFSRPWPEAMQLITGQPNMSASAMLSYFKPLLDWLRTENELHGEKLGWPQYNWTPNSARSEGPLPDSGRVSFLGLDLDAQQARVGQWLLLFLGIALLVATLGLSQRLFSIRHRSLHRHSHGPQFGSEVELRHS

Consider `CC(NC(=O)C(Cc1ccccc1)C(S)CCc1ccccc1)C(=O)O` (stereo not given), for which the pIC50 (commonly the IC50 on a negative log10 scale, so that one unit is a factor of ten) in assay [1] was 5.40; at Neprilysin, 7.36.
As for `CC(C)CC(S)[C@H](Cc1ccccc1)C(=O)N[C@@H](C)C(=O)O` (stereo not given in full), the pIC50 is 5.40 in assay [1] and 7.40 on Neprilysin.
The like results for `CC(C)C(C(=O)NC(Cc1ccc(O)cc1)C(=O)O)C(S)CCc1ccccc1` (stereo not given) were, in that order, 5.35 and 7.28.
Consider `CC(C)C[C@H](S)[C@@H](Cc1ccccc1)C(=O)N[C@@H](C)C(=O)O`, for which the pIC50 in assay [2] was 4.79; against Neprilysin it was 8.44.
On to `CC(C)CC(S)C(Cc1ccccc1)C(=O)NC(C)C(=O)O` (stereo not given), for which the negative logarithm of the IC50 (pIC50) in assay [1] was 4.92; on Neprilysin, 7.85.
For `CCCCC(NC(=O)C(Cc1ccccc1)C(C)S)C(=O)NC(Cc1ccc(O)cc1)C(=O)O` (stereo not given), the pIC50 in assay [3] is 5.21; at Neprilysin, 7.30.
For `CC(C)C[C@@H](S)[C@H](Cc1ccccc1)C(=O)N[C@@H](C)C(=O)O`, the values for the pIC50 (in assay [1]; against Neprilysin) were 5.30 and 7.70, respectively.
Regarding `CCC(C)C(NC(=O)C(Cc1ccccc1)C(C)S)C(=O)NC(Cc1ccc(O)cc1)C(=O)O` (stereo not given), the pIC50 in assay [3] is 6.52; on Neprilysin, 6.42.
The like results for `CC(C)CC(S)CC(=O)NC(Cc1ccccc1)C(=O)NC(Cc1ccc(O)cc1)C(=O)O` (stereo not given) were, in that order, 5.55 and 7.30.
As to `CC(C)C(NC(=O)C(Cc1ccccc1)C(C)S)C(=O)NC(Cc1ccc(O)cc1)C(=O)O` (stereo not given), the pIC50 in assay [3] was 5.89; at Neprilysin, 6.49.
For the compound `CC(C)C[C@H](S)[C@H](Cc1ccccc1)C(=O)N[C@@H](C)C(=O)O`, the pIC50 in assay [1] is 5.00; against Neprilysin, 7.46.
On to `CC(S)C(Cc1ccccc1)C(=O)NCC(=O)O` (stereo not given), for which the pIC50 in assay [3] is 4.96; on Neprilysin, 7.30.
As for `CC(C)CC(S)CC(=O)NC(Cc1ccccc1)C(=O)O` (stereo not given), the pIC50 is 5.00 in assay [1] and 7.43 on Neprilysin.
For `CC(C)CC(S)C(Cc1ccccc1)C(=O)NC(Cc1ccc(O)cc1)C(=O)O` (stereo not given) the same measures were 6.15 and 7.59.
For `O=C(O)C(Cc1ccc(O)cc1)NC(=O)C(Cc1ccccc1)C(S)CCc1ccccc1` (stereo not given) the same measures were 5.80 and 6.74.
